The values below come from the array DNA melting data of Ke et al. (doi:10.1101/2024.01.08.574731).

A short description of data set [1]: melting temperature; fluorescence melt of hairpins on a sequencing array, two-state fit, raised by 9.35 °C to match UV melts. Conditions: sodium 0.088 M. An outline of the steps: (§1)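 Library hairpins on a sequenced MiSeq flow cell carried annealed Cy3 and quencher oligos, and their Cy3 fluorescence was imaged in 50 mM Na-HEPES pH 8.0 with 25 mM NaCl, in 2.5 °C steps up to 60 °C. Signals were normalised to Cy3 before quenching and to control constructs. Melting temperature and folding enthalpy were obtained from bootstrapped two-state fits, combined by inverse-variance weighting across four replicates, and the fitted temperatures were then raised by 9.35 °C to match UV melts.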

Data set [2] can be described thus: folding enthalpy; higher = less favourable; fluorescence melt of hairpins on a sequencing array, two-state fit. The settings on record: sodium 0.088 M. An outline of the steps:
as §1

With GAGTGCGAAAGCATCCTC ((((((....)))..))), in data set [1], the Tm was 33 °C. The folding enthalpy in data set [2] was -10.2 kcal/mol.

As for GAGTGCGAAAGCATTCTC ((((((....)))..))), the Tm in data set [1] amounted to 52.3 °C. Also, the folding enthalpy in data set [2] is -21.5 kcal/mol.

Take GAGTGCGCGAAAGCGCTC (((..(((....)))))): the Tm in data set [1] stood at 32 °C. Also, the folding enthalpy in data set [2] is -5.97 kcal/mol.

Take GAGTGCGGAAACACACTC (((((.(....).))))): the Tm in data set [1] was determined as 47.5 °C. In addition, in data set [2], the folding enthalpy is -28.4 kcal/mol.

On to GAGTGGGGAAACCTACTC ((((.((....)).)))), for which the Tm in data set [1] came out at 46.4 °C. For the same sequence, in data set [2], the folding enthalpy is -30.6 kcal/mol.

Consider GAGTGTGGAAACACACCC (.(((((....))))).), for which the Tm in data set [1] amounted to 40.8 °C. Besides, the folding enthalpy in data set [2] is -11.7 kcal/mol.

Regarding GAGTGTGGAAACACACTC (((((((....))))))), the Tm in data set [1] came to 66 °C. Besides, the folding enthalpy in data set [2] is -36.1 kcal/mol.

Regarding GAGTGTGGAAACACGTTC ((..(((....)))..)), the Tm in data set [1] is 42.9 °C. The folding enthalpy in data set [2] was -12.2 kcal/mol.

On to GAGTGTGGAAACATGCTC (((..((....))..))), for which the Tm in data set [1] is 38.7 °C. Also, the folding enthalpy in data set [2] is -31.2 kcal/mol.

As to GAGTGTGGAAACGTACTC ((((..(....)..)))), the Tm in data set [1] worked out at 35.5 °C. Further, in data set [2], the folding enthalpy is -22.9 kcal/mol.

For GAGTTAGAAATAACTC ((((((....)))))), the Tm in data set [1] was found to be 43.2 °C. Also, in data set [2], the folding enthalpy was -31.5 kcal/mol.

Regarding GAGTTAGGAAACTAACTC (((((((....))))))), the Tm in data set [1] came to 54.8 °C. The folding enthalpy in data set [2] is -36.3 kcal/mol.

Consider GAGTTCACGAAAGTGCTC (((..(((....)))))), for which the Tm in data set [1] is 28.1 °C. Further, the folding enthalpy in data set [2] was -10.9 kcal/mol.

As for GAGTTCCGAAAGGACTC (((.(((....)))))), the Tm in data set [1] amounted to 49.2 °C. Further, the folding enthalpy in data set [2] was -22.1 kcal/mol.

As for GAGTTGCGAAAGCAGCTC (((.(((....))).))), the Tm in data set [1] was found to be 62.1 °C. The folding enthalpy in data set [2] is -32.4 kcal/mol.

Regarding GAGTTGGCGAAAGCCCTC (((..(((....)))))), the Tm in data set [1] worked out at 28.7 °C. Besides, the folding enthalpy in data set [2] was -11.1 kcal/mol.

Take GAGTTTACGAAAGTACTC (((..(((....)))))): the Tm in data set [1] is 30 °C. Further, in data set [2], the folding enthalpy was -12.6 kcal/mol.

Turning to GATAAAACGAAAGTTATC (((..(((....)))))), the Tm in data set [1] was determined as 22.7 °C. Besides, the folding enthalpy in data set [2] was -9.65 kcal/mol.

In the case of GATAAACGAAAGTTAATC (((.(((....))).))), the Tm in data set [1] worked out at 34.4 °C. For the same sequence, the folding enthalpy in data set [2] was -16 kcal/mol.

As for GATAACACGAAAGTGATC (((..(((....)))))), the Tm in data set [1] was 24.9 °C. Besides, in data set [2], the folding enthalpy is -10.1 kcal/mol.

As to GATAACGAAAGTTAATC ((((((....))).))), the Tm in data set [1] was 30.7 °C. Also, the folding enthalpy in data set [2] was -15.4 kcal/mol.

For the sequence GATAACGAAAGTTCATC ((((((....))).))), the Tm in data set [1] stood at 26.2 °C. In addition, in data set [2], the folding enthalpy is -10.4 kcal/mol.

For GATAACGAAAGTTGTATC ((((((....)))..))), the Tm in data set [1] worked out at 26.9 °C. For the same sequence, the folding enthalpy in data set [2] was -18.9 kcal/mol.

On to GATAACGAAAGTTTATC ((((((....))).))), for which the Tm in data set [1] is 31.8 °C. Moreover, the folding enthalpy in data set [2] is -14.2 kcal/mol.

Turning to GATAACGGAAACGTCATC (((.(((....))).))), the Tm in data set [1] turned out to be 31.4 °C. For the same sequence, the folding enthalpy in data set [2] was -19.3 kcal/mol.

Regarding GATAAGCGAAAGCTAATC (((.(((....))).))), the Tm in data set [1] was 41.5 °C. Besides, the folding enthalpy in data set [2] is -16.8 kcal/mol.

Regarding GATAAGCGAAAGCTATC (((.(((....)))))), the Tm in data set [1] stood at 42.8 °C. For the same sequence, the folding enthalpy in data set [2] was -14.7 kcal/mol.

Regarding GATAAGCGAAAGCTCATC (((.(((....))).))), the Tm in data set [1] amounted to 33.8 °C. In addition, the folding enthalpy in data set [2] was -15.9 kcal/mol.

Turning to GATAAGGAAACTTATC ((((((....)))))), the Tm in data set [1] was found to be 40.1 °C. Moreover, the folding enthalpy in data set [2] is -26.8 kcal/mol.

In the case of GATACAGCGAAAGCTATC (((..(((....)))))), in data set [1], the Tm came out at 26.2 °C. For the same sequence, the folding enthalpy in data set [2] is -10.4 kcal/mol.

Consider GATACAGGAAACTGTATC (((((((....))))))), for which the Tm in data set [1] turned out to be 54 °C. For the same sequence, the folding enthalpy in data set [2] is -42.9 kcal/mol.

For GATACCCCGAAAGGGATC (((..(((....)))))), in data set [1], the Tm was found to be 33.3 °C. Moreover, in data set [2], the folding enthalpy was -12.4 kcal/mol.

Turning to GATACCGAAAGGTGGATC ((((((....)))..))), the Tm in data set [1] is 30.2 °C. Further, the folding enthalpy in data set [2] is -13 kcal/mol.

For GATACCGCGAAAGCGATC (((..(((....)))))), the Tm in data set [1] worked out at 23 °C. In data set [2], the folding enthalpy was -7.65 kcal/mol.

As for GATACCGGAAACGGCATC (((.(((....))).))), the Tm in data set [1] is 43.8 °C. Besides, in data set [2], the folding enthalpy was -25 kcal/mol.

Regarding GATACGCGAAAGCGCATC (((.(((....))).))), the Tm in data set [1] was 46.4 °C. Also, in data set [2], the folding enthalpy was -20.2 kcal/mol.

Regarding GATACGCGAAAGCGGATC (((.(((....))).))), in data set [1], the Tm was determined as 66 °C. The folding enthalpy in data set [2] was -29.3 kcal/mol.
